OX1R antag-1 – antagonists of human orexin 1 receptor; AID 434989; 330,000 tested, 0.43% active; O43613; inhibition, % at 5 µM; CHO/OX1R cells, Fluo-8 calcium fluorescence, orexin A;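 active means inhibition above its plate's threshold, mean inhibition of all tested compounds on the plate plus 3 SD, cut at about 37% in these data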
Target sequence (O43613 whole entry, looked up): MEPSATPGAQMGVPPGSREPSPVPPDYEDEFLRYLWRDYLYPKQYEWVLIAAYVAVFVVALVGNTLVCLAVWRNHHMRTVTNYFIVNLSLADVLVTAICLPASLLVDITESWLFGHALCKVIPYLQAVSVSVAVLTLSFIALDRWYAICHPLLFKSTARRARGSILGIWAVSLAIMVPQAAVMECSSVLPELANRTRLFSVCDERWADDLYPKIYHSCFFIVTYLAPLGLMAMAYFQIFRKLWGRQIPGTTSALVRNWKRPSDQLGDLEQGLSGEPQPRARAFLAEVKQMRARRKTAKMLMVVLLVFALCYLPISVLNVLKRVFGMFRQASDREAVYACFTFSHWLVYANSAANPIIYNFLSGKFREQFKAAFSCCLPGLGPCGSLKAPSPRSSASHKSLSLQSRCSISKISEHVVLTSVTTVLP
V1R ag counter – V1a receptor agonism, counter-screen for OXTR agonists; P37288; CHO-V1R cells, Fluo-8 calcium fluorescence, agonist mode; 0% DMSO, 100% 3 nM vasopressin; activation, % at 3 µM; 320,000 tested, 0.25% active; AID 2797;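 active means activation above the mean activation of all tested compounds plus 3 SD, per screening run, cut at about 20% in these data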;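 further: signal is peak over basal fluorescence ratio across a 100 second FLIPR read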
OXTR potentiate – human OXTR potentiation | P30559 | CHO-OTR cells, Fluo-8 calcium fluorescence, potentiator mode; 0% = oxytocin EC15, 100% = EC100 | activation, % at 3 µM | 320,000 tested, 0.061% active | AID 2445;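 active means activation above that plate's cutoff, the mean activation of tested compounds plus 3 SD, cut at about 6.6% in these data, passing the limit was not always enough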
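System: human OTR in CHO cells; Also added: sub-maximal oxytocin, roughly EC15; Timing: compound 6 min at room temperature before oxytocin, 100 s read; Technique: Fluo-8 intracellular calcium fluorescence, ex 470-495, em 515-575 nm; Controls: oxytocin EC15 low and EC100 high; Replication: singlicate.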
CHO parental Ca – signal in parental CHO cells, OX1R antagonist counter-screen; inhibition, % at 5.6 µM; parental CHO-K1, ATP-induced calcium, Fluo-8 fluorescence; 330,000 tested, 0.63% active; AID 463079;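 active means inhibition above that plate's mean sample inhibition plus 3 SD, cut at about 26% in these data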
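Material: Parental CHO cells | Reagent: ATP | Compound dosing: Single nominal dose of 5.6 µM per compound | Detection: Intracellular calcium via Fluo-8 no-wash fluorescent dye | Read-out: % inhibition of ATP-induced calcium mobilization | Benchmarks: Low control ATP plus DMSO, high control DMSO only | Replicates: Singlicate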
OX1R antag-2 – OX1R (human) antagonism. AID 485270. OX1R-expressing cells, FRET antagonist read-out. inhibition, % at 6.6 µM. 330,000 tested, 1.8% active; in the data active means inhibition mostly above about 38%, no sharp cut-off; inactive means mostly below about 40%
OXTR ag – human OXTR agonism | CHO-OTR cells, Fluo-8 calcium fluorescence; normalized: DMSO 0%, oxytocin 100% | AID 2435 | P30559 | 320,000 tested, 0.32% active | activation, % at 3 µM;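 active means activation above the mean of all tested compounds plus 3 SD, cutoff set per screening run, cut at about 20% in these data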;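 further: peak over basal fluorescence ratio from a 100 s FLIPR kinetic read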
Numbers stand for hits; i = inactive; nt = no result given. In the library only some 2.7% were active in any assay of this set; here they are far more common.

SMILES	OX1R antag-1	V1R ag counter	OXTR potentiate	CHO parental Ca	OX1R antag-2	OXTR ag
N#Cc1c(-c2cccs2)cc(-c2cccnc2)nc1N	i	i	i	i	46	i
CCOC(=O)C1CCN(C2=C(NS(=O)(=O)c3ccc(Br)cc3)C(=O)c3ccccc3C2=O)CC1	i	i	i	i	74.7	i
CCCCn1c(SCC(=O)Nc2cc(NC(=O)c3ccco3)ccc2C)nc2ccccc2c1=O	i	i	i	i	41	i
N/C(=N\c1nc2ccccc2o1)NC(=O)/C=C/c1ccccc1	i	i	i	i	40.2	i
COc1ccc(N(CC(=O)Nc2ccc(C)c(C)c2)C2=NC3CS(=O)(=O)CC3S2)cc1 (centres undefined)	i	i	i	i	i	i
CC1=NN(c2ccccc2)C(=O)/C1=C/c1c(O)n(-c2ccc(F)c(Cl)c2)[nH]c1=O	i	i	i	i	74	i
CC(=O)N1CCN(S(=O)(=O)c2cccc(C(=O)Nc3ccc(C)cn3)c2)CC1	i	i	i	i	i	i
c1ccc(CNc2c3ccccc3nc3ccccc23)cc1	i	i	i	i	i	i
COC(=O)c1c(NC(=O)c2ccco2)sc(C(=O)Nc2ccc(F)cc2)c1C	i	i	i	i	i	i
CCc1cc2cccc(C)c2nc1SCC(=O)c1ccc(NC(C)=O)cc1	i	i	i	i	53	i
O=C(N/C(=C/c1ccco1)C(=O)N1CCOCC1)c1ccccc1Br	i	i	i	i	i	i
COc1ccc(C(=O)NCc2nnc(SCC(=O)NCc3ccco3)o2)cc1	i	i	i	i	i	i
CCCCn1c(N)c(N(CC(C)C)C(=O)c2ccco2)c(=O)[nH]c1=O	i	i	i	i	i	i
COC(=O)/C(=C(O)\C=C\c1ccccc1[N+](=O)[O-])c1nc2ccccc2[nH]1	i	i	i	i	55.6	i
O=C(Cc1ccc2ccccc2c1)NC(Cc1ccccc1)C(=O)O (centres undefined)	i	nt	nt	i	i	nt
COc1ccc(Cl)cc1C(=O)CSc1nnnn1C1CCCCC1	i	i	i	52.4	52.5	i
CCc1noc(C)c1C(=O)Nc1nc(-c2ccc(NC(C)=O)cc2)cs1	i	i	i	i	57.9	i
CCOc1ccc(NC(=O)Cc2ccc(S(=O)(=O)N3CCCCC3)cc2)cc1OCC	i	i	i	i	i	i
CC(C)(C)OC(=O)NCCCCCNC(=O)c1[nH]cnc1C(=O)N[C@@H](Cc1ccccc1)C(=O)OCc1ccccc1	73	i	i	47	i	i
O=C(CCN1C(=O)/C(=C/c2ccc3c(c2)OCO3)SC1=S)Nc1cccc(C(=O)O)c1	i	i	i	i	i	i
Cc1c(Nc2nc3ccccc3nc2NS(=O)(=O)c2cccc(Cl)c2)c(=O)n(-c2ccccc2)n1C	i	i	i	i	i	i
C=CCN1C=CC(=C/C=C(/C#N)C(=O)OCC)C=C1	i	21.0	i	i	60.5	29.1
CCN(CCNCC(O)COc1ccccc1C(C)C)c1cccc(C)c1 (centres undefined)	i	i	i	31	i	i
Cc1cc(NC(=O)CSc2nnc(-c3ccccc3)n2Cc2ccco2)no1	i	i	i	i	i	i
Oc1ccc(N=Nc2ccc3ccccc3c2)cc1	i	i	i	43	i	i
CSCC[C@H](NS(=O)(=O)c1ccc(C)cc1)C(=O)N1CCC(C(=O)N[C@H](C(=O)O)c2ccccc2)CC1	i	i	i	i	i	i
COc1cccc(N2CCN(c3ncnc4c3[nH]c3ccccc34)CC2C)c1 (centres undefined)	91	i	i	89	112	i
COc1ccc(OC)c(NC(=O)CC2SC(=Nc3ccccc3)N(CCc3ccccn3)C2=O)c1 (centres undefined)	i	i	i	i	i	i
CC(=O)c1ccc(-c2ccc(C(=O)N(C)Cc3nc4ccccc4c(=O)[nH]3)o2)cc1	i	i	i	i	i	i
COc1ccc(-c2cc(C(F)(F)F)nc(-n3ccnc3)n2)cc1	i	i	i	i	i	i
